In ChEMBL document CHEMBL1125169, “Trifluoromethylacetylenic alcohols as affinity labels: inactivation of estradiol dehydrogenase by a trifluoromethylacetylenic secostradiol” (J Med Chem, 1990):
Values belong to the molecule of their own block, whether it stands above or below them.

Columns and labels:
[1] = molecular target: T1, 17-beta-hydroxysteroid dehydrogenase type 1 (Homo sapiens) (UniProt P14061); assay: Tested by protection experiments to demonstrate the inactivation of estradiol dehydrogenase and the kinetic parameter Kapp was reported at a concentration of 20 uM
T1 sequence (whole entry): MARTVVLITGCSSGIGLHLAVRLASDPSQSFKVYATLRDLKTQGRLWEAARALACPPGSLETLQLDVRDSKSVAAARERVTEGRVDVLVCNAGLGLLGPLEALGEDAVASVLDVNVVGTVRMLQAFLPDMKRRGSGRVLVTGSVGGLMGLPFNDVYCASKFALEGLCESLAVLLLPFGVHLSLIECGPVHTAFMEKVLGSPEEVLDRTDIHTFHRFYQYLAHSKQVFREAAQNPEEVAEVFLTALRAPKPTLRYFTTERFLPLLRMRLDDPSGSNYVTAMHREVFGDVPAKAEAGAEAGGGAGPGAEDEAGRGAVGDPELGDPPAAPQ
Method in brief: (§1)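 Inactivation of estradiol dehydrogenase with inhibitor at 20 μM, either alone or with a protecting ligand: 17β-estradiol or 17α-estradiol at 32 μM, or cofactors at 150 μM. Apparent inactivation rate constant (kapp, min⁻¹) was taken from least-squares fits of the time courses (r ≥ 0.992).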

[2] = The limiting half life time was reported
Method in brief: (§2)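 Time-dependent inactivation of estradiol dehydrogenase was run at several inhibitor concentrations without NAD⁺, in 1 M carbonate buffer (pH 9.2) with glycerol omitted. Points are the mean of three experiments (two at 80 μM). Pseudo-first-order inactivation kinetics gave Ki and limiting t1/2.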

[3] = molecular target: T2, 17-beta-hydroxysteroid dehydrogenase type 1 (Homo sapiens, UniProt P14061); assay: Tested for time-dependent inactivation of the enzyme that followed pseudo- first- order kinetics in the absence of NAD+ and the Ki values were reported; method in brief: as §2
T2 sequence (P14061 whole entry): T1 sequence (whole entry)

[4] = molecular target: T1, 17-beta-hydroxysteroid dehydrogenase type 1 (Homo sapiens); assay: Tested by protection experiments to demonstrate the inactivation of estradiol dehydrogenase and the kinetic parameter Kapp was reported at a concentration of 150 uM; method in brief: as §1
[5] = molecular target: T2, 17-beta-hydroxysteroid dehydrogenase type 1; assay: Tested by protection experiments to demonstrate the inactivation of estradiol dehydrogenase and the kinetic parameter Ki app was reported at a concentration of 20 uM; conditions: read-out: Ki app; method in brief: as §1
[6] = substrate: C#CC(O)[C@@]1(C)CCC2c3ccc(O)cc3CCC2C1

K app [1]: 0.013 min⁻¹
Molecule: NC(=O)c1ccc[n+]([C@@H]2O[C@H](COP(=O)([O-])OP(=O)(O)OC[C@H]3O[C@@H](n4cnc5c(N)ncnc54)[C@H](O)[C@@H]3O)[C@@H](O)[C@H]2O)c1

K app [1]: 0.013 min⁻¹
Molecule: C[C@]12CC[C@@H]3c4ccc(O)cc4CC[C@H]3[C@@H]1CC[C@@H]2O.NC(=O)C1=CN([C@@H]2O[C@H](COP(=O)(O)OP(=O)(O)OC[C@H]3O[C@@H](n4cnc5c(N)ncnc54)[C@H](O)[C@@H]3O)[C@@H](O)[C@H]2O)C=CC1

half-life [2]: 7 min | K app [1]: 0.026 min⁻¹ | Ki [3]: 59 µM | K app [4]: 0.014 min⁻¹
Molecule: C[C@]1(C(O)C#CC(F)(F)F)CCC2c3ccc(O)cc3CCC2C1 (stereo not given in full)

Ki [5]: 2.8 µM
Molecule: C#CC(=O)[C@@]1(C)CCC2c3ccc(O)cc3CCC2C1 (stereo not given in full)

K app [1]: 0.013 min⁻¹
Molecule: C[C@]12CC[C@@H]3c4ccc(O)cc4CC[C@H]3[C@@H]1CC[C@@H]2O

K app [1]: 0.025 min⁻¹
Molecule: NC(=O)C1=CN(C2OC(COP(=O)(O)OP(=O)(O)OC[C@H]3O[C@@H](n4cnc5c(N)ncnc54)[C@H](O)[C@@H]3O)[C@H](O)[C@@H]2O)C=CC1 (stereo not given in full)

half-life [2]: 8 min | K app [1]: 0.021 min⁻¹ | Ki [3]: 65 µM | K app [4]: 0.011 min⁻¹
Molecule: C[C@@]1(C(O)C#CC(F)(F)F)CCC2c3ccc(O)cc3CCC2C1 (single isomer, unassigned)

K app [1]: 0.01 min⁻¹
Molecule: C[C@]12CC[C@@H]3c4ccc(O)cc4CC[C@H]3[C@@H]1CC[C@H]2O

B1: 17-beta-hydroxysteroid dehydrogenase type 1 (Homo sapiens), P14061 (protein)
chain: T1 sequence (whole entry)
Km [6]: 79 µM
